B3: ScCia1, strep-tagged bait (natural protein)
chain: MASINLIKSLKLYKEKIWSFDFSQGILATGSTDRKIKLVSVKYDDFTLIDVLDETAHKKAIRSVAWRPHTSLLAAGSFDSTVSIWAKEESADRTFEMDLLAIIEGHENEVKGVAWSNDGYYLATCSRDKSVWIWETDESGEEYECISVLQEHSQDVKHVIWHPSEALLASSSYDDTVRIWKDYDDDWECVAVLNGHEGTVWSSDFDKTEGVFRLCSGSDDSTVRVWKYMGDDEDDQQEWVCEAILPDVHKRQVYNVAWGFNGLIASVGADGVLAVYEEVDGEWKVFAKRALCHGVYEINVVKWLELNGKTILATGGDDGIVNFWSLEKAA

Experiments:
[1] = biological target: ScCia2 (Saccharomyces cerevisiae); test: MST
[2] = biological target: FITC-4mer probe (last 4 residues of ScLeu1) (Saccharomyces cerevisiae) (UniProt P07264); test: fluorescence polarisation
ScCTC-Leu1 complex = test: Competition of Nar1 with Leu1 for the CTC; format: binding, Saccharomyces cerevisiae; conditions: Nar1 0.25-1.0 molar equivalents relative to Leu1; streptactin eluate, SDS-PAGE
ScCia1-Cia2 = test: Affinity copurification with ScCia1-Cia2; format: binding, Saccharomyces cerevisiae; conditions: streptactin eluate, SDS-PAGE / western blot
Summary of the method: (§1)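 Nar1 is the prey. Strep-tagged bait is either single CTC subunits (Cia1 alone) or combinations (Cia1-Cia2, or full Cia1-Cia2-Met18 complex). Eluates are analysed by SDS-PAGE and western blot for copurifying Nar1. Uncropped gels, including input samples and controls, accompany the analysis.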

ScCia1 = test: Affinity copurification with ScCia1; format: binding, Saccharomyces cerevisiae; conditions: streptactin eluate, SDS-PAGE / western blot
Summary of the method: as §1

[3] = test system: ScCTC (Cia1, Cia2, Met18); test: Affinity copurification with ScCTC; format: binding, Saccharomyces cerevisiae; conditions: streptactin eluate, strep-tagged Cia2 bait, SDS-PAGE / western blot
Summary of the method: as §1

ScNar1 = biological target: T1, ScNar1 (Saccharomyces cerevisiae, UniProt P23503 1-491); test: pull-down
T1 sequence: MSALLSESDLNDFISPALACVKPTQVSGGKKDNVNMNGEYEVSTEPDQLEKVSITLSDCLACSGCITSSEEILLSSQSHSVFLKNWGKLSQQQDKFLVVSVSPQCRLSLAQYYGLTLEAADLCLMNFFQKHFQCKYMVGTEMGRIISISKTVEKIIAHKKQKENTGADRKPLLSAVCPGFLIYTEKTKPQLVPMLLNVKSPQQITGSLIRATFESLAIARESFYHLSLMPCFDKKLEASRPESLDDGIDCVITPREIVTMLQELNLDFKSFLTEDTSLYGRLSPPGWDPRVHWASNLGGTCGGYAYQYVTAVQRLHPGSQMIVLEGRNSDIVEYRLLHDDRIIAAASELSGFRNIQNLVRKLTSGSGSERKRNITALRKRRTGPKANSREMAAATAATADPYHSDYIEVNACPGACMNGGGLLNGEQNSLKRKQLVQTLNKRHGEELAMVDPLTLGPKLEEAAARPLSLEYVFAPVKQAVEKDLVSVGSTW

SPCNar1 = test: Affinity copurification of ScCia1 variants with SPCNar1; format: binding, Saccharomyces cerevisiae; conditions: ScCia1 variants with Met18 and strep-tagged Cia2 bait, western blot
full-length Nar1 = test: Affinity copurification of CTC with ScCia1 variants and full-length Nar1; format: binding, Saccharomyces cerevisiae; conditions: ScCia1 variants incorporated into the CTC
[4] = biological target: B3; test: pull-down

ScCia1 Y254A (from UniProt Q05583 1-330) (natural protein)
fold increase in KD against wild-type Cia1 [1]: > 10 fold

CtCia1-Cia2 complex
Kd [2]: 25 µM

ScCia1-Cia2 complex (from UniProt Q05583 1-330)
Kd [2]: 86 µM

HsCia1-Cia2a complex (from UniProt O76071 1-339; Q9H5X1 1-160)
Kd [2]: 48 µM

B1: Nar1: full-length S. cerevisiae Nar1 with N-terminal His6-SUMO tag (protein)
chain: MSALLSESDLNDFISPALACVKPTQVSGGKKDNVNMNGEYEVSTEPDQLEKVSITLSDCLACSGCITSSEEILLSSQSHSVFLKNWGKLSQQQDKFLVVSVSPQCRLSLAQYYGLTLEAADLCLMNFFQKHFQCKYMVGTEMGRIISISKTVEKIIAHKKQKENTGADRKPLLSAVCPGFLIYTEKTKPQLVPMLLNVKSPQQITGSLIRATFESLAIARESFYHLSLMPCFDKKLEASRPESLDDGIDCVITPREIVTMLQELNLDFKSFLTEDTSLYGRLSPPGWDPRVHWASNLGGTCGGYAYQYVTAVQRLHPGSQMIVLEGRNSDIVEYRLLHDDRIIAAASELSGFRNIQNLVRKLTSGSGSERKRNITALRKRRTGPKANSREMAAATAATADPYHSDYIEVNACPGACMNGGGLLNGEQNSLKRKQLVQTLNKRHGEELAMVDPLTLGPKLEEAAARPLSLEYVFAPVKQAVEKDLVSVGSTW
competition with Leu1 for binding to the CTC (ScCTC-Leu1 complex): the interaction of Nar1 and Leu1 with the CTC is mutually exclusive
copurification with Cia1-Cia2 (ScCia1-Cia2): Nar1 eluting with Cia1, Cia1-Cia2, and the full CTC
copurification with Cia1 (ScCia1): Nar1 eluting with Cia1, Cia1-Cia2, and the full CTC
copurification with the CTC [3]: Nar1 eluting with Cia1, Cia1-Cia2, and the full CTC

B2: Nar1 TCR-peptide variant: ScNar1 with C-terminal Trp substituted with Ala (protein)
chain: MSALLSESDLNDFISPALACVKPTQVSGGKKDNVNMNGEYEVSTEPDQLEKVSITLSDCLACSGCITSSEEILLSSQSHSVFLKNWGKLSQQQDKFLVVSVSPQCRLSLAQYYGLTLEAADLCLMNFFQKHFQCKYMVGTEMGRIISISKTVEKIIAHKKQKENTGADRKPLLSAVCPGFLIYTEKTKPQLVPMLLNVKSPQQITGSLIRATFESLAIARESFYHLSLMPCFDKKLEASRPESLDDGIDCVITPREIVTMLQELNLDFKSFLTEDTSLYGRLSPPGWDPRVHWASNLGGTCGGYAYQYVTAVQRLHPGSQMIVLEGRNSDIVEYRLLHDDRIIAAASELSGFRNIQNLVRKLTSGSGSERKRNITALRKRRTGPKANSREMAAATAATADPYHSDYIEVNACPGACMNGGGLLNGEQNSLKRKQLVQTLNKRHGEELAMVDPLTLGPKLEEAAARPLSLEYVFAPVKQAVEKDLVSVGSTA
copurification with the CTC [3]: less Nar1 TCR-peptide variant was found in the eluate

B3
binding result (ScNar1): binds

B4: R127ACia1: ScCia1 variant (protein)
chain: MASINLIKSLKLYKEKIWSFDFSQGILATGSTDRKIKLVSVKYDDFTLIDVLDETAHKKAIRSVAWRPHTSLLAAGSFDSTVSIWAKEESADRTFEMDLLAIIEGHENEVKGVAWSNDGYYLATCSADKSVWIWETDESGEEYECISVLQEHSQDVKHVIWHPSEALLASSSYDDTVRIWKDYDDDWECVAVLNGHEGTVWSSDFDKTEGVFRLCSGSDDSTVRVWKYMGDDEDDQQEWVCEAILPDVHKRQVYNVAWGFNGLIASVGADGVLAVYEEVDGEWKVFAKRALCHGVYEINVVKWLELNGKTILATGGDDGIVNFWSLEKAA
modifications: left off: His6, N-terminal, state not stated
interaction with SPCNar1 (SPCNar1): diminished the amount

B5: R127E (protein, UniProt Q05583 1-330, looked up, variant R127E)
Cytosolic iron-sulfur protein …: MASINLIKSLKLYKEKIWSFDFSQGILATGSTDRKIKLVSVKYDDFTLIDVLDETAHKKAIRSVAWRPHTSLLAAGSFDSTVSIWAKEESADRTFEMDLLAIIEGHENEVKGVAWSNDGYYLATCSEDKSVWIWETDESGEEYECISVLQEHSQDVKHVIWHPSEALLASSSYDDTVRIWKDYDDDWECVAVLNGHEGTVWSSDFDKTEGVFRLCSGSDDSTVRVWKYMGDDEDDQQEWVCEAILPDVHKRQVYNVAWGFNGLIASVGADGVLAVYEEVDGEWKVFAKRALCHGVYEINVVKWLELNGKTILATGGDDGIVNFWSLEKAA
interaction with full-length Nar1 (full-length Nar1): none of the Cia1 variants tested, including the charge swapped R127E variant, completely blocked interaction

B6: Leu1: S. cerevisiae Leu1 with N-terminal His6-TEV tag (protein)
chain: MVYTPSKGPRTLYDKVFDAHVVHQDENGSFLLYIDRHLVHEVTSPQAFEGLENAGRKVRRVDCTLATVDHNIPTESRKNFKSLDTFIKQTDSRLQVKTLENNVKQFGVPYFGMSDARQGIVHTIGPEEGFTLPGTTVVCGDSHTSTHGAFGSLAFGIGTSEVEHVLATQTIIQAKSKNMRITVNGKLSPGITSKDLILYIIGLIGTAGGTGCVIEFAGEAIEALSMEARMSMCNMAIEAGARAGMIKPDETTFQYTKGRPLAPKGAEWEKAVAYWKTLKTDEGAKFDHEINIEAVDVIPTITWGTSPQDALPITGSVPDPKNVTDPIKKSGMERALAYMGLEPNTPLKSIKVDKVFIGSCTNGRIEDLRSAAAVVRGQKLASNIKLAMVVPGSGLVKKQAEAEGLDKIFQEAGFEWREAGCSICLGMNPDILDAYERCASTSNRNFEGRQGALSRTHLMSPAMAAAAGIAGHFVDIREFEYKDQDQSSPKVEVTSEDEKELESAAYDHAEPVQPEDAPQDIANDELKDIPVKSDDTPAKPSSSGMKPFLTLEGISAPLDKANVDTDAIIPKQFLKTIKRTGLKKGLFYEWRFRKDDQGKDQETDFVLNVEPWREAEILVVTGDNFGCGSSREHAPWALKDFGIKSIIAPSYGDIFYNNSFKNGLLPIRLDQQIIIDKLIPIANKGGKLCVDLPNQKILDSDGNVLVDHFEIEPFRKHCLVNGLDDIGITLQKEEYISRYEALRREKYSFLEGGSKLLKFDNVPKRKAVTTTFDKVHQDW
copurification with the CTC [3]: requires its C-terminal Trp to interact with the CTC in vitro

KDLVSVGSTW (domain or fragment) [SPCNar1 (SUMO peptide carrier with Nar1 residues 482-491)]
binding result [4]: binds

— PMC11974842 (bioRxiv, 2025)
